Legend:
[1] = Plasma oxytocin pharmacokinetics, phase 1 single-dose study; assay type: in vivo, human
Safety and tolerability = assay type: in vivo, human; settings: IM 10 IU (17 μg); N = 16
How it was run: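 Healthy female volunteers in a single-centre, single-blind, fixed-sequence phase 1 study received a single IM dose of test compound, 10 IU, alongside inhaled dosing sessions. Adverse events and serious adverse events were recorded throughout the study. Spirometry, clinical laboratory tests, vital signs, ECG intervals, physical examination and cardiac telemetry were checked at set post-dose times. Follow-up visit 7–21 days after the last inhaled dose. Data were summarised descriptively.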

[2] = sublingual, male volunteers; ref De Groot et al., 1995; cited from earlier work
[3] = female, human, plasma, im, 10 IU

| Compound | subjects in whom plasma oxytocin remained quantifiable up to 4 h ([1]; IM 10 IU, LLQ 2 pg/mL) | AUC(0–3 h), adjusted geometric mean ([1]; IM 10 IU, plasma, mixed-effect model, PK population) | AUC(0-t) [1, 3] | Cmax [1, 3] | half-life [1, 3] | level at 0.5 h [1, 3] | tmax [1, 3] | tmax ([1]; following IM administration (10 IU), plasma) | AE that led to discontinuation of study drug or withdrawal from the study, number of subjects (Safety and tolerability) | Deaths, number of AEs (Safety and tolerability) | Deaths, number of subjects (Safety and tolerability) | Headache (drug-related), number of AEs (Safety and tolerability) | Led to discontinuation of study drug or withdrawal from the study, number of AEs (Safety and tolerability) | Non-fatal SAEs, number of subjects (Safety and tolerability) | absorption half-life [2] | bioavailability [2] | lag time [2] |
| --- | --- | --- | --- | --- | --- | --- | --- | --- | --- | --- | --- | --- | --- | --- | --- | --- | --- |
| CC[C@H](C)[C@@H]1NC(=O)[C@H](Cc2ccc(O)cc2)NC(=O)[C@@H](N)CSSC[C@@H](C(=O)N2CCC[C@H]2C(=O)N[C@@H](CC(C)C)C(=O)NCC(N)=O)NC(=O)[C@H](CC(N)=O)NC(=O)[C@H](CCC(N)=O)NC1=O [IM oxytocin, oxytocin] | 5/16 | 0.12761 ng·h/mL | 0.12 ng·h/mL | 0.19 ng/mL | 38.4 min | 0.0822 ng/mL | 10.2 min | ~ 10 min | 0 | 0 | 0 | 1 | 0 | 0 |  |  |  |
| oxytocin [sublingual oxytocin] |  |  |  |  |  |  |  |  |  |  |  |  |  |  | long absorption half-life | poor bioavailability | long lag time |

Source: publication PMC5552226 (EBioMedicine, 2017)
